# ChEMBL document CHEMBL3352307, “Bioactive anthraquinone derivatives from the mangrove-derived fungus Stemphylium sp. 33231” (J Nat Prod, 2014)
# What was measured:
# [1] = Cytotoxic activity against mouse B16F10 cells by MTT assay; type: functional, cell-based; details: B16-F10
# Outline: (§1)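 MTT viability read-out on mouse melanoma B16F10 and human lung adenocarcinoma A549 lines, with epirubicin as positive control. Activity is given as IC50.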
# [2] = tested on: Bacillus cereus; assay: Antimicrobial activity against Bacillus cereus ATCC 14579 by broth dilution assay; type: functional
# Outline: (§2)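 Conventional broth dilution run on the seven terrestrial pathogenic bacterial strains, with ciprofloxacin as positive control.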
# [3] = tested on: A549; assay: Cytotoxic activity against human A549 cells by MTT assay; type: functional, cell-based; outline: as §1
# [4] = tested on: Escherichia coli; assay: Antimicrobial activity against Escherichia coli ATCC 25922 by broth dilution assay; type: functional; outline: as §2
# [5] = tested on: Bacillus subtilis; assay: Antimicrobial activity against Bacillus subtilis ATCC 6633 by broth dilution assay; type: functional; details: Bacillus subtilis, ATCC 6633; read-out: MIC; outline: as §2
# [6] = tested on: Micrococcus; assay: Antimicrobial activity against Micrococcus tetragenus ATCC 13623 by broth dilution assay; type: functional; details: Micrococcus, ATCC 13623; read-out: MIC; outline: as §2
# [7] = tested on: Staphylococcus aureus; assay: Antimicrobial activity against Staphylococcus aureus ATCC 6538 by broth dilution assay; type: functional; outline: as §2
# [8] = tested on: Staphylococcus; assay: Antimicrobial activity against Staphylococcus albus ATCC 8799 by broth dilution assay; type: functional; details: Staphylococcus, ATCC 8799; read-out: MIC; outline: as §2
# [9] = tested on: Kocuria rhizophila; assay: Antimicrobial activity against Kocuria rhizophila ATCC 9341 by broth dilution assay; type: functional; details: Kocuria rhizophila, ATCC 9341; read-out: MIC; outline: as §2
# [10] = Bacillus cereus, ATCC 14579, read-out: MIC
# [11] = Escherichia coli, ATCC 25922, read-out: MIC
# [12] = Staphylococcus aureus, ATCC 6538, read-out: MIC
Compound,"MIC [2, 10]","MIC [4, 11]",MIC [5],MIC [6],"MIC [7, 12]",MIC [8],MIC [9],IC50 [1],IC50 [3],MIC [2],MIC [4],MIC [7]
COc1cc(O)c2c(c1)C(=O)C1=C(C2=O)[C@H](O)[C@@H](O)[C@@](C)(O)[C@@H]1O [ALTERSOLANOL A],> 10 µM,4.1 µM,4.1 µM,8.2 µM,2.07 µM,> 10 µM,> 10 µM,> 10 µM,> 10 µM,,,
COc1cc(O)c2c(c1)[C@H](O)[C@@H]1C(=C[C@@H](O)[C@@](C)(O)[C@@H]1O)C2=O,> 10 µM,> 10 µM,> 10 µM,> 10 µM,> 10 µM,> 10 µM,> 10 µM,> 10 µM,> 10 µM,,,
COc1cc(O)c2c(c1-c1c(OC)cc(O)c3c1C(=O)C1=C(C[C@@H](O)[C@@](C)(O)[C@@H]1O)C3=O)C(=O)C1=C(C[C@@H](O)[C@@](C)(O)[C@@H]1O)C2=O,> 10 µM,> 10 µM,> 10 µM,> 10 µM,> 10 µM,> 10 µM,> 10 µM,,,,,
COc1cc(O)c2c(c1)C(=O)c1cc(C)c(O)c(-c3c(O)c(C)cc4c3C(=O)c3c(O)cc(OC)cc3C4=O)c1C2=O,8.1 µM,> 10 µM,> 10 µM,> 10 µM,> 10 µM,> 10 µM,> 10 µM,> 10 µM,> 10 µM,,,
COc1cc(O)c2c(c1)C(=O)C1=C(C[C@@H](O)[C@@](C)(O)[C@@H]1O)C2=O [ALTERSOLANOL C],> 10 µM,> 10 µM,8.8 µM,> 10 µM,> 10 µM,> 10 µM,> 10 µM,,,,,
"COc1cc(O)c2c(c1)C(=O)c1cc(C)c(O)c(-c3c(OC)cc(O)c4c3C(=O)c3cc(C)c(O)cc3C4=O)c1C2=O (single isomer, unassigned; atropisomer 2)",> 10 µM,> 10 µM,> 10 µM,> 10 µM,> 10 µM,> 10 µM,> 10 µM,,,,,
"COc1cc(O)c2c(c1-c1c(OC)cc(O)c3c1C(=O)C1=C(C3=O)[C@@H](O)[C@H](O)[C@](C)(O)[C@H]1O)C(=O)C1=C(C2=O)[C@H](O)[C@@H](O)[C@@](C)(O)[C@@H]1O (atropisomer, axis not shown)",,,> 10 µM,,5 µM,,> 10 µM,> 10 µM,> 10 µM,10 µM,7.5 µM,
"COc1cc(O)c2c(c1-c1c(OC)cc(O)c3c1C(=O)C1=C(C3=O)[C@@H](O)[C@H](O)[C@](C)(O)[C@H]1O)C(=O)C1=C(C2=O)[C@H](O)[C@@H](O)[C@@](C)(O)[C@@H]1O (single isomer, unassigned; atropisomer 2)",,5 µM,,> 10 µM,,> 10 µM,,,,2.5 µM,,>10 µM
COc1cc(O)c2c(c1)[C@H](O)[C@@H]1[C@@H](C2=O)[C@H](O)[C@@H](O)[C@@](C)(O)[C@@H]1O [AMPELANOL],> 10 µM,> 10 µM,> 10 µM,> 10 µM,> 10 µM,> 10 µM,> 10 µM,,,,,
COc1cc(O)c2c(c1)[C@H](O)[C@H]1C[C@](C)(O)[C@H](O)C[C@@H]1C2=O [TETRAHYDROALTERSOLANOL B],> 10 µM,7.3 µM,> 10 µM,> 10 µM,> 10 µM,> 10 µM,> 10 µM,,,,,

# Further lines, with some results ahead:
"MIC [2, 10]","MIC [4, 11]",MIC [5],MIC [6],"MIC [7, 12]",MIC [8],MIC [9],Compound,IC50 [1],IC50 [3],MIC [2],MIC [4],MIC [7]
7.9 µM,> 10 µM,> 10 µM,> 10 µM,> 10 µM,> 10 µM,> 10 µM,"COc1cc(O)c2c(c1-c1c(OC)cc(O)c3c1C(=O)c1cc(C)c(O)cc1C3=O)C(=O)C1=C(C2=O)[C@H](O)[C@@H](O)[C@@](C)(O)[C@@H]1O (single isomer, unassigned; atropisomer 1) [ALTERPORRIOL A/B]",,,,,
> 10 µM,4.6 µM,> 10 µM,4.6 µM,9.2 µM,> 10 µM,> 10 µM,COc1cc(O)c2c(c1)C(=O)c1cc(C)c(O)cc1C2=O [MACROSPORIN],> 10 µM,> 10 µM,,,
> 10 µM,> 10 µM,> 10 µM,> 10 µM,> 10 µM,> 10 µM,> 10 µM,COc1cc(O)c2c(c1)[C@H](O)[C@@H]1[C@H](C[C@@H](OC(C)=O)[C@@](C)(O)[C@@H]1O)C2=O,> 10 µM,> 10 µM,,,
> 10 µM,7.8 µM,7.8 µM,> 10 µM,7.8 µM,> 10 µM,7.8 µM,COc1cc(O)c2c(c1)C(=O)C1=C(C[C@@H](O)[C@@](C)(O)C1)C2=O [ALTERSOLANOL B],> 10 µM,> 10 µM,,,
> 10 µM,3.9 µM,3.9 µM,7.8 µM,3.9 µM,3.9 µM,> 10 µM,COc1cc(O)c2c(c1)C(=O)C1=C(C[C@@H](OC(C)=O)[C@@](C)(O)C1)C2=O,> 10 µM,> 10 µM,,,
> 10 µM,> 10 µM,> 10 µM,> 10 µM,> 10 µM,> 10 µM,> 10 µM,COc1cc(O)c2c(c1)C(=O)c1cc(C)c(OS(=O)(=O)O)cc1C2=O,> 10 µM,> 10 µM,,,
> 10 µM,> 10 µM,> 10 µM,> 10 µM,> 10 µM,> 10 µM,> 10 µM,COc1cc(O)c2c(c1)[C@H](O)[C@@H]1[C@H](C[C@@H](O)[C@@](C)(O)[C@@H]1O)C2=O [ALTERSOLANOL L],> 10 µM,> 10 µM,,,
0.6 µM,0.3 µM,0.6 µM,0.3 µM,0.16 µM,0.6 µM,0.3 µM,O=C(O)c1cn(C2CC2)c2cc(N3CCNCC3)c(F)cc2c1=O [CIPROFLOXACIN],,,,,
> 10 µM,> 10 µM,> 10 µM,> 10 µM,> 10 µM,> 10 µM,> 10 µM,COc1cc2c(c(O)c1-c1c(OC)cc(O)c3c1C(=O)C1=C(C[C@@H](O)[C@@](C)(O)[C@@H]1O)C3=O)C(=O)C1=C(C[C@](C)(O)[C@H](O)C1)C2=O,,,,,
> 10 µM,> 10 µM,> 10 µM,> 10 µM,> 10 µM,> 10 µM,> 10 µM,COc1cc(O)c2c(c1)C(=O)c1cc(C)c(O)c(-c3c(OC)cc4c(c3O)C(=O)c3cc(O)c(C)cc3C4=O)c1C2=O [ALTERPORRIOL Q],> 10 µM,> 10 µM,,,
> 10 µM,> 10 µM,> 10 µM,> 10 µM,> 10 µM,> 10 µM,> 10 µM,COc1cc(O)c2c(c1)C(=O)c1cc(C)c(O)c(-c3c(OC)cc(O)c4c3C(=O)C3=C(C[C@@H](O)[C@@](C)(O)[C@@H]3O)C4=O)c1C2=O,> 10 µM,> 10 µM,,,
